Experimental findings from ChEMBL document CHEMBL1128406, “Effects of tubercidin and its 5'-O-methyl ether on adenosine receptors and mediator release functions in mast cells” (1995) are described below.

Assay [1] deals with CHO-K1-BH4. Kind of assay: Compound is tested for cytotoxicity in Chinese hamster ovary cells (CHO-K1-BH4) in the absence of S-9 microsome fraction at concentration 0.1*10e-4 micro M. Type of assay: functional, Cricetulus griseus. In a few lines:
(§1)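 CHO-K1-BH4 cells exposed to test article for 5 h, with or without exogenous S-9 microsome fraction, then recovered overnight without compound before relative cytotoxicity was scored.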

The subject of assay [2] is CHO-K1-BH4. As to the kind of experiment: Compound is tested for cytotoxicity in Chinese hamster ovary cells (CHO-K1-BH4) in the absence of S-9 microsome fraction at concentration 1.1*10e-4 micro M. Type of assay: functional, Cricetulus griseus. In a few lines: as §1
Assay [3] concerns CHO-K1-BH4. Kind of assay: Compound is tested for cytotoxicity in Chinese hamster ovary cells (CHO-K1-BH4) in the absence of S-9 microsome fraction at concentration 11.4*10e-4 micro M. Type of assay: functional, Cricetulus griseus. A digest of the protocol:
as §1

The test system of assay [4] is CHO-K1-BH4. Kind of assay: Compound is tested for cytotoxicity in Chinese hamster ovary cells (CHO-K1-BH4) in the absence of S-9 microsome fraction at concentration 114*10e-4 micro M. Type of assay: functional, Cricetulus griseus. In a few lines: as §1
Assay [5] relates to CHO-K1-BH4. As to the kind of experiment: Compound is tested for cytotoxicity in Chinese hamster ovary cells (CHO-K1-BH4) in the absence of S-9 microsome fraction at concentration 9 micro M. It counts as functional, Cricetulus griseus. In a few lines: as §1
Assay [6] relates to CHO-K1-BH4. Kind of assay: Compound is tested for cytotoxicity in Chinese hamster ovary cells (CHO-K1-BH4) in the presence of S-9 microsome fraction at concentration 0.1*10e-4 micro M. Type of assay: functional, Cricetulus griseus. In a few lines: as §1
The test system of assay [7] is CHO-K1-BH4. Kind of assay: Compound is tested for cytotoxicity in Chinese hamster ovary cells (CHO-K1-BH4) in the presence of S-9 microsome fraction at concentration 1.1*10e-4 micro M. Type of assay: functional, Cricetulus griseus. In a few lines: as §1
Assay [8] deals with CHO-K1-BH4. Kind of assay: Compound is tested for cytotoxicity in Chinese hamster ovary cells (CHO-K1-BH4) in the presence of S-9 microsome fraction at concentration 11.4*10e-4 micro M. It counts as functional, Cricetulus griseus. In a few lines: as §1
Assay [9] has as its system CHO-K1-BH4. As to the kind of experiment: Compound is tested for cytotoxicity in Chinese hamster ovary cells (CHO-K1-BH4) in the presence of S-9 microsome fraction at concentration 114*10e-4 micro M. Type of assay: functional, Cricetulus griseus. A digest of the protocol: as §1
The species named for another assay is Mus musculus. As to the kind of experiment: Compound is evaluated for the ability to inhibit the passive cutaneous anaphylaxis (PCA) reaction in mouse in presence of Ag. It counts as functional.
The subject of assay [10] is CHO-K1-BH4. As to the kind of experiment: Compound is tested for cytotoxicity in Chinese hamster ovary cells (CHO-K1-BH4) in the absence of S-9 microsome fraction at concentration 0.17 micro M. It counts as functional, Cricetulus griseus. A digest of the protocol:
(§2)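 CHO-K1-BH4 cells exposed to the test article for 5 h with no exogenous S-9 microsome fraction, then given an overnight recovery period without compound. Relative cytotoxicity was scored afterwards, following the contract lab's CYT/CHO protocol.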

Assay [11] has as its system CHO-K1-BH4. As to the kind of experiment: Compound is tested for cytotoxicity in Chinese hamster ovary cells (CHO-K1-BH4) in the absence of S-9 microsome fraction at concentration 1.1 micro M. Type of assay: functional, Cricetulus griseus. A digest of the protocol: as §2
The subject of assay [12] is CHO-K1-BH4. As to the kind of experiment: Compound is tested for cytotoxicity in Chinese hamster ovary cells (CHO-K1-BH4) in the absence of S-9 microsome fraction at concentration 11 micro M. It counts as functional, Cricetulus griseus. In a few lines: as §2
Assay [13] deals with CHO-K1-BH4. As to the kind of experiment: Compound is tested for cytotoxicity in Chinese hamster ovary cells (CHO-K1-BH4) in the absence of S-9 microsome fraction at concentration 1136 micro M. Type of assay: functional, Cricetulus griseus. A digest of the protocol:
as §2

Assay [14] relates to CHO-K1-BH4. Kind of assay: Compound is tested for cytotoxicity in Chinese hamster ovary cells (CHO-K1-BH4) in the presence of S-9 microsome fraction at concentration 0.17 micro M. Type of assay: functional, Cricetulus griseus. In a few lines: (§3)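 CHO-K1-BH4 cells exposed to the test article for 5 h with an S-9 microsome fraction present, then given an overnight compound-free recovery period. Relative cytotoxicity was assessed after recovery.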

The test system of assay [15] is CHO-K1-BH4. Kind of assay: Compound is tested for cytotoxicity in Chinese hamster ovary cells (CHO-K1-BH4) in the presence of S-9 microsome fraction at concentration 1.1 micro M. It counts as functional, Cricetulus griseus. A digest of the protocol: as §3
Assay [16] concerns CHO-K1-BH4. Kind of assay: Compound is tested for cytotoxicity in Chinese hamster ovary cells (CHO-K1-BH4) in the presence of S-9 microsome fraction at concentration 11 micro M. It counts as functional, Cricetulus griseus. A digest of the protocol: as §3
Assay [17] deals with CHO-K1-BH4. Kind of assay: Compound is tested for cytotoxicity in Chinese hamster ovary cells (CHO-K1-BH4) in the presence of S-9 microsome fraction at concentration 1136 micro M. Type of assay: functional, Cricetulus griseus. A digest of the protocol:
as §3

Assay [18] concerns CHO-K1-BH4. Kind of assay: Compound is tested for cytotoxicity in Chinese hamster ovary cells (CHO-K1-BH4) in the presence of S-9 microsome fraction at concentration 114 micro M. Type of assay: functional, Cricetulus griseus. A digest of the protocol: as §3
Assay [19] concerns CHO-K1-BH4. Kind of assay: Compound is tested for cytotoxicity in Chinese hamster ovary cells (CHO-K1-BH4) in the absence of S-9 microsome fraction at concentration 0 micro M. It counts as functional, Cricetulus griseus. In a few lines:
as §2

Assay [20] has as its system CHO-K1-BH4. Kind of assay: Compound is tested for cytotoxicity in Chinese hamster ovary cells (CHO-K1-BH4) in the absence of S-9 microsome fraction at concentration 0.4 micro M. Type of assay: functional, Cricetulus griseus. A digest of the protocol:
as §2

Assay [21] relates to CHO-K1-BH4. As to the kind of experiment: Compound is tested for cytotoxicity in Chinese hamster ovary cells (CHO-K1-BH4) in the absence of S-9 microsome fraction at concentration 3.7 micro M. Type of assay: functional, Cricetulus griseus. A digest of the protocol: as §2
Assay [22] relates to CHO-K1-BH4. Kind of assay: Compound is tested for cytotoxicity in Chinese hamster ovary cells (CHO-K1-BH4) in the absence of S-9 microsome fraction at concentration 360 micro M. Type of assay: functional, Cricetulus griseus. A digest of the protocol:
as §2

In assay [23] the test system is CHO-K1-BH4. Kind of assay: Compound is tested for cytotoxicity in Chinese hamster ovary cells (CHO-K1-BH4) in the absence of S-9 microsome fraction at concentration 37 micro M. Type of assay: functional, Cricetulus griseus. In a few lines: as §2
Assay [24] concerns CHO-K1-BH4. Kind of assay: Compound is tested for cytotoxicity in Chinese hamster ovary cells (CHO-K1-BH4) in the presence of S-9 microsome fraction at concentration 3.7 micro M. It counts as functional, Cricetulus griseus. In a few lines: as §3
The subject of assay [25] is CHO-K1-BH4. Kind of assay: Compound is tested for cytotoxicity in Chinese hamster ovary cells (CHO-K1-BH4) in the presence of S-9 microsome fraction at concentration 360 micro M. Type of assay: functional, Cricetulus griseus. In a few lines: as §3
For assay [26], the system named is CHO-K1-BH4. As to the kind of experiment: Compound is tested for cytotoxicity in Chinese hamster ovary cells (CHO-K1-BH4) in the presence of S-9 microsome fraction at concentration 37 micro M. Type of assay: functional, Cricetulus griseus. In a few lines:
as §3

Structures are written as SMILES.

For orientation: Inhibition means the relative decrease from the control value, in per cent. `Nc1ncnc2c1ccn2[C@@H]1O[C@H](CO)[C@@H](O)[C@H]1O` [TUBERCIDIN]: the Inhibition is 10% in the assay on CHO-K1-BH4 [1]; 16% with CHO-K1-BH4 [2]; 92% with CHO-K1-BH4 [3]; 100% in the assay with CHO-K1-BH4 [4]; 11% with CHO-K1-BH4 [5]; 4% in the assay on CHO-K1-BH4 [6]. The Inhibition was determined as 9% in the assay on CHO-K1-BH4 [7], 80% in the assay with CHO-K1-BH4 [8] and 100% with CHO-K1-BH4 [9]. The grade in the assay listed under Mus musculus turned out to be 1.17.
Take `Nc1ncnc2c1ncn2[C@@H]1O[C@H](CO)[C@@H](O)[C@H]1O` [ADENOSINE]: the Inhibition came to 0% in the assay with CHO-K1-BH4 [10]; 22% with CHO-K1-BH4 [11]; 19% in the assay on CHO-K1-BH4 [12]; 43% in the assay on CHO-K1-BH4 [13]; 0.04% in the assay on CHO-K1-BH4 [14]; 8% in the assay with CHO-K1-BH4 [15]. The Inhibition was determined as 0% in the assay with CHO-K1-BH4 [16], 7% in the assay with CHO-K1-BH4 [17] and 0% in the assay on CHO-K1-BH4 [18].
For `COC[C@H]1OC(n2ccc3c(N)ncnc32)[C@H](O)[C@@H]1O` (stereo partly drawn), the Inhibition amounted to 0% in the assay with CHO-K1-BH4 [19]; 0% in the assay with CHO-K1-BH4 [20]; 12% in the assay with CHO-K1-BH4 [21]; 37% with CHO-K1-BH4 [22]; 30% in the assay with CHO-K1-BH4 [23]; 2% with CHO-K1-BH4 [24]. Moreover, the Inhibition in the assay on CHO-K1-BH4 [25] is 99%; in the assay on CHO-K1-BH4 [26], 36%. The grade in the assay listed under Mus musculus is reported as 1.75.
